Measurements reported in PMC12716021 (Chemistry & Biodiversity, 2025).

Legend:
[1] = Ferric reducing antioxidant power; conditions: read-out: IC50 FRAP; in vitro; standard gallic acid
NO scavenging activity = conditions: read-out: IC50 NO; in vitro; standard gallic acid
Method in brief: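 Sodium nitroprusside (10 mM, in sodium phosphate buffer pH 7.4) added to test compound ([…]) or distilled water as control, then incubated at 37°C for 2 h. Griess reagent added, and A540 read. NO scavenging % = (1 − A compound/A control) × 100.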

[2] = DPPH radical scavenging activity; conditions: read-out: IC50 DPPH; in vitro; standard gallic acid

SMILES: O=C(O)c1cc(O)c(O)c(O)c1 [Gallic acid]
- IC50 [1]: 117 µM
- IC50 (NO scavenging activity): 78.5 µM
- IC50 [2]: 105 µM
